# Measurements as given in ChEMBL document CHEMBL1139136, “Synthesis of novel diaryl ethers and their evaluation as antimitotic agents” (Bioorg Med Chem Lett, 2007).
# The source made the active and inactive calls. No cut-off for these calls is given here.
# Legend:
# HL-60 = experiment: Antiproliferative activity against human HL60 cells; type: functional, cell-based
# Outline: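 Human myeloid leukemia HL-60 cells; antiproliferative IC50 (µM) by a previously described protocol, each series repeated independently at least two to three times.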
# Tubulin (Homo sapiens) [1] = target: T1, Tubulin (Homo sapiens) (UniProt P68371+Q9H4B7+P0DPH7+P68366+Q13509+Q71U36+P04350+Q3ZCM7+P07437+P68363+Q9BQE3+Q6PEY2+Q13885+Q9BVA1+Q9BUF5); experiment: Inhibition of tubulin polymerization at 3 ug/ml; type: protein-complex assay
# Outline: (§1)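 Kit-based tubulin assembly assay with compounds dissolved in DMSO. All components go into wells held at 0 °C and a baseline is set at 340 nm. Assembly is read at 0 °C and then at 37 °C. Results are percent inhibition against a vehicle control at each tested concentration.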
# Tubulin (Homo sapiens) [2] = target: T1, Tubulin (Homo sapiens); experiment: Inhibition of tubulin polymerization at 1 ug/ml; type: protein-complex assay; outline: as §1
# Tubulin (Homo sapiens) [3] = target: T1, Tubulin (Homo sapiens); experiment: Inhibition of tubulin polymerization at 10 ug/ml; type: protein-complex assay; outline: as §1
# Tubulin (Homo sapiens) [4] = target: T1, Tubulin (Homo sapiens); experiment: Inhibition of tubulin polymerization at 20 ug/ml; type: protein-complex assay
SMILES,IC50 (HL-60),further results
CCOC(=O)c1ccc(Oc2ccc(OC)cc2)cc1,> 20 µM,
CCOC(=O)c1ccc(Oc2ccc(Cl)cc2)cc1,> 20 µM,
CCOC(=O)c1ccc(Oc2ccc(OC)c(F)c2)cc1O,> 30 µM,
COc1ccc(Oc2c(OC)cccc2OC)cc1F,> 20 µM,
CCOC(=O)c1ccc(Oc2ccc(OC)cc2)cc1O,> 30 µM,
COC(=O)c1ccc(Oc2ccc(OC)cc2)c(N)c1,> 20 µM,
COC(=O)c1cccc(Oc2ccc(OC)cc2)c1,> 20 µM,
CCOC(=O)c1ccc(Oc2ccc(F)c(F)c2)cc1O,> 30 µM,
COc1ccc(S(=O)(=O)Nc2cccnc2Nc2ccc(O)cc2)cc1 [ABT-751],0.34 µM,inhibition (Tubulin (Homo sapiens) [1]): 74.6%; inhibition (Tubulin (Homo sapiens) [2]): 40%; inhibition (Tubulin (Homo sapiens) [3]): 96.3%
CCOC(=O)c1ccc(Oc2ccc(OC)c(F)c2)cc1,3.5 µM,inhibition (Tubulin (Homo sapiens) [3]): 12.5%
CCOC(=O)c1ccc(Oc2ccc(N(C)C)cc2)cc1O,> 30 µM,
CCOC(=O)c1ccc(Oc2ccc(C#N)cc2)cc1,> 20 µM,
COC(=O)c1cccc(Oc2ccc(C#N)cc2)c1,> 20 µM,
COc1ccc(Oc2ccc(C(=O)N(C)OC)cc2)cc1F,> 30 µM,
COC(=O)c1cccc(Oc2ccc(N(C)C)cc2)c1,> 20 µM,
COc1cccc(OC)c1Oc1ccc(N(C)C)cc1,11.4 µM,inhibition (Tubulin (Homo sapiens) [3]): 12.5%
CCOC(=O)c1ccc(Oc2ccc(N(C)C)cc2)cc1,> 20 µM,
COc1cccc(OC)c1Oc1ccc(C#N)cc1,> 20 µM,
CCOC(=O)c1ccc(Oc2ccc(F)c(F)c2)cc1,> 30 µM,
CCOC(=O)c1ccc(Oc2ccc(OC)c(OC)c2)cc1O,1.5 µM,inhibition (Tubulin (Homo sapiens) [4]): 13.3%; inhibition (Tubulin (Homo sapiens) [3]): 5.5%
COC(=O)c1ccc(Oc2ccc(OC)cc2)c(I)c1,> 20 µM,
COC(=O)c1cccc(Oc2ccc(OC)c(F)c2)c1,> 20 µM,
COC(=O)c1ccc(Oc2ccc(OC)c(OC)c2)c(N)c1,> 20 µM,
CCOC(=O)c1ccc(Oc2ccc(OC)c(OC)c2)cc1,> 20 µM,
COC(=O)c1ccc(Oc2ccc(OC)c(OC)c2)c([N+](=O)[O-])c1,> 20 µM,
COc1ccc(Oc2ccc(C(=O)O)cc2)cc1F,> 30 µM,
COC(=O)c1ccc(Oc2ccc(OC)c(OC)c2)c(I)c1,5.62 µM,Activity (Tubulin (Homo sapiens) [3]): inactive
COc1ccc(Oc2ccc(C(=O)NCCc3ccccc3)cc2)cc1F,20.6 µM,
COC(=O)c1ccc(Oc2ccc(OC)cc2)c([N+](=O)[O-])c1,> 20 µM,
COc1ccc(Oc2ccc(C(=O)NC3CC3)cc2)cc1F,14.1 µM,inhibition (Tubulin (Homo sapiens) [3]): 8.7%
